Screening results: PubChem BioAssay, several laboratories
PKD1 kinase inh: PKD1 (human) kinase inhibition | inhibition, % (test concentration not listed) | actives 0.056% (n = 200,000) | PKD1 kinase fluorescence polarization assay | Q15139
GSH fluor: GSH bead compound fluorescence profile; GSH beads flow cytometry, compound fluorescence 488/530 nm; active compounds read high; fluorescence (KMESF) at 10 µM; actives 0.25% (n = 190,000); in the data active means fluorescence above about 89;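 further: glutathione beads carrying GST-tagged Bcl family fusion proteins plus one bare bead set; values are compound well signal with DMSO vehicle wells as background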
ABCG2 inh: inhibitors of human ABCG2 transporter, ABCB1 counter-screen | Q9UNQ0 | IgMXP3 cells, JC-1 efflux, flow cytometry | inhibition, % at 6.6 µM | actives 0.1% (n = 190,000) | AID 1325;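 active means inhibition above 80%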;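 further: 0% = DMSO and 100% = nicardipine control wells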
Target sequence (Q9UNQ0 whole entry, looked up): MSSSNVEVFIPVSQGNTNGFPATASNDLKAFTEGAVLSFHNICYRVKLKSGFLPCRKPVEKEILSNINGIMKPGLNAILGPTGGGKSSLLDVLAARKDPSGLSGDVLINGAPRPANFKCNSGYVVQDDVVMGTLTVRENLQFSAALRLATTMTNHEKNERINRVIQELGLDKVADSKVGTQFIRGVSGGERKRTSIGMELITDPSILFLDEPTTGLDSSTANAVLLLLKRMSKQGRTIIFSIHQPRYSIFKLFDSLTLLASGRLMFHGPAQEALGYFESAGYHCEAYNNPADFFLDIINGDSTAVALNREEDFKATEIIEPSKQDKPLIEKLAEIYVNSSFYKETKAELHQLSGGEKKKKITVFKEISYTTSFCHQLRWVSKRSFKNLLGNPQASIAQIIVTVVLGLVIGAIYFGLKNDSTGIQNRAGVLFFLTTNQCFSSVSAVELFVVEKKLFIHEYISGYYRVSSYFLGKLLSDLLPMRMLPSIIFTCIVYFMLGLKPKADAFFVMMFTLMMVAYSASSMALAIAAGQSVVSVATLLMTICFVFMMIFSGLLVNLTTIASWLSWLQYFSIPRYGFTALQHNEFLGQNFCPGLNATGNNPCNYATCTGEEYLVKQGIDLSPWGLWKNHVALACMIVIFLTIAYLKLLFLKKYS
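Assay system – ABCG2 IgMXP3 and barcoded ABCB1 CCRF-Adr cell mix · Input – 3 million cells/mL in well · Reagent – JC-1 fluorescent substrate · Compound – single test compound dose, 6.6 µM final · Timing – 10 min exposure at 25 °C with rotation, no wash · Detection – flow cytometry of retained JC-1 fluorescence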
ABCB1 inh: human ABCB1 inhibition, ABCG2 as counter-screen; P08183; actives 0.067% (n = 190,000); inhibition, % at 6.6 µM; CCRF-Adr cells, JC-1 efflux, flow cytometry; in the data active means inhibition above about 40%;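 further: 0% = vehicle and 100% = reference inhibitor; higher value means more JC-1 retained so stronger ABCB1 efflux block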
L major viab: Leishmania major promastigote growth inhibition; Leishmania major promastigotes, resazurin fluorescence viability; inhibition, % at 10 µM; actives 9% (n = 200,000); AID 1063;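 further: promastigotes grown with compound for 44 hours at 28 °C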
Avidin bead fluor: compound fluoresces at 488/530 nm on avidin beads; compound fluorescence 488/530 nm, flow cytometry; active compounds read high; actives 0.38% (n = 220,000); fluorescence (KMESF) at 10 µM; in the data active means fluorescence above about 47
* marks the source's active call; other numbers are inactive results. The entries come from a sample that favours hits as a whole. Unless noted, no stated cut-off is given here; in the data, active means inhibition above about 50%; inactive means the rest.

`COc1ccc(CCC(=O)N2CCCSC2=Nc2ccc(C(C)=O)cc2)cc1` gave PKD1 kinase inh -4, GSH fluor 15, ABCG2 inh 21, ABCB1 inh 0, L major viab 98* and Avidin bead fluor 24.
For CCn1cc(C(=O)OCc2cccc(Br)c2)c(=O)c2ccc(C)nc21 the results were PKD1 kinase inh -5, GSH fluor 55, ABCG2 inh 3, ABCB1 inh 1, L major viab 14 and Avidin bead fluor 11.
For COC(=O)c1cc(=O)n(CCc2ccc(OC)cc2)c(=Nc2ccc(F)c(Cl)c2)s1 the results were PKD1 kinase inh 7, GSH fluor 23, ABCG2 inh 2, ABCB1 inh 0, L major viab 100* and Avidin bead fluor 5.
For NC1=NC(=O)C2(COC(c3ccncc3)OC2)S1 (stereo not given) the results were PKD1 kinase inh 3, GSH fluor 10, ABCG2 inh 1, ABCB1 inh 0, L major viab -6 and Avidin bead fluor 25.
`Cc1ccc(CN2C(=O)c3ccccc3NC2c2ccccn2)cc1` (stereo not given) gave PKD1 kinase inh 0, GSH fluor 12, ABCG2 inh 8, ABCB1 inh 2, L major viab 63* and Avidin bead fluor 10.
Screening CS(=O)(=O)N(CC(=O)NCc1ccncc1)C1CCCCC1 returned PKD1 kinase inh -7, GSH fluor 22, ABCG2 inh 0, ABCB1 inh 0, L major viab -6 and Avidin bead fluor 11.
Cc1ccc(S(=O)(=O)[N-]c2nc3ccccc3nc2-n2cc[n+](Cc3ccccc3)c2)cc1 was read as Avidin bead fluor 12.
`Cc1cc(Br)ccc1OCCNCc1ccccc1` gave PKD1 kinase inh -4, GSH fluor 21, ABCG2 inh 8, ABCB1 inh 2, L major viab 43 and Avidin bead fluor 8.
Screening Cc1ccc(C)c(N(CC(=O)NC2CCCC2)C(=O)c2cc3cc4cccc(C)c4nc3s2)c1 returned PKD1 kinase inh -1, GSH fluor 23, ABCG2 inh 4, ABCB1 inh 1, L major viab 10 and Avidin bead fluor 6.
Cc1cc(-c2n[nH]c(=S)n2/N=C/C(Cl)=C/c2ccccc2)n[nH]1 was read as PKD1 kinase inh 4, GSH fluor 12, ABCG2 inh 0, ABCB1 inh 0, L major viab 70* and Avidin bead fluor 12.
Screening COc1cc(/C=C2\SC(=O)N(CCN)C2=O)ccc1OS(=O)(=O)c1cc(C)ccc1C returned PKD1 kinase inh 1, GSH fluor 16, ABCG2 inh -1, ABCB1 inh 0, L major viab 100* and Avidin bead fluor 8.
For COc1cc(OC)c(C(=O)OC(C)C(=O)Nc2cccc(C(F)(F)F)c2)cc1OC (stereo not given) the results were PKD1 kinase inh 1, GSH fluor 9, ABCG2 inh 23, ABCB1 inh 2, L major viab 47 and Avidin bead fluor 16.
O=C1N=c2ccccc2=C1c1c(O)n(-c2cccc(F)c2)[nH]c1=O was read as PKD1 kinase inh -15, GSH fluor 4, ABCG2 inh 0, ABCB1 inh -1, L major viab 61* and Avidin bead fluor 5.
COc1ccc(NC(=S)NC2CCN(Cc3ccccc3)CC2)cc1OC was read as PKD1 kinase inh 2, GSH fluor 21, ABCG2 inh 4, ABCB1 inh 1, L major viab 22 and Avidin bead fluor 9.
Screening Cc1[nH]c2ccccc2c1C(c1ccncc1)N1CCN(c2ccc(F)cc2)CC1 (stereo not given) returned PKD1 kinase inh -2, GSH fluor 7, ABCG2 inh 0, ABCB1 inh 0, L major viab 99* and Avidin bead fluor 12.
`N#Cc1nc(-c2ccc(OCc3ccccc3)cc2)oc1NCCCn1ccnc1` gave PKD1 kinase inh 9, GSH fluor 15, ABCG2 inh 2, ABCB1 inh 0, L major viab 52* and Avidin bead fluor 11.
`COc1ccccc1CNC(=O)c1ccc(OC(C)C)cc1` gave PKD1 kinase inh 0, GSH fluor 13, ABCG2 inh 5, ABCB1 inh 0, L major viab -3 and Avidin bead fluor 11.
Screening CCN(CC)CCN(Cc1cc2ccc(C)cc2[nH]c1=O)C(=S)Nc1ccccc1C(=O)OC returned PKD1 kinase inh 0, GSH fluor 11, ABCG2 inh 4, ABCB1 inh 2, L major viab 7 and Avidin bead fluor 23.
